The entries come from a sample that favours hits as a whole.
RORa inhibitor – inhibitors of orphan receptor RORA, primary screen, cell-based, luminescence | Nuclear receptor ROR-alpha (Homo sapiens), P35398 | CHO-K1 Gal4-RORA LBD luciferase reporter | inhibition, % at 10 µM | actives 0.43% (n = 65,000) | AID 561, 2006;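 active means inhibition above the mean of all tested compounds plus 3 SD, cut at about 52% in these data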;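 further: 0% = RORA-transfected cells with DMSO and 100% = mock-transfected cells lacking RORA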
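Test system – CHO-K1 Gal4-RORA LBD luciferase reporter cells · Schedule – 20 h at 37 °C · Signal – luminescence from basal luciferase reporter expression · Measure – percent inhibition of basal reporter luminescence, control-normalized · Control set – -RORA mock-transfected DMSO wells 100%, +RORA DMSO wells 0%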
* = called active by the depositor.

What do the screens show for `CC(C)c1cccc(C(C)C)c1OCCn1ccnc1`?
RORa inhibitor: 19.7

Results for CC(=O)C1(c2ccccc2)CCNCC1 ?
RORa inhibitor: -4.6

Results for CC(C(=O)N1CCC2(CC1)OCCO2)C1Sc2ccccc2NC1=O (centres undefined) ?
RORa inhibitor: 10.5

How did Cc1ccc(S(=O)(=O)N(C)CCCC(=O)N2CCN(c3ccccn3)CC2)cc1 do in these assays?
RORa inhibitor: 13.3

Results for CC1=NOC2(C)Nc3ncnn3C(c3ccccc3)C12 (centres undefined) ?
RORa inhibitor: 14.5

How did CCn1nc(-c2ccccc2)nc2c(=O)n(C)c(=O)nc1-2 do in these assays?
RORa inhibitor: 93.1*

What do the screens show for `CC[C@@H]1C(=O)OC[C@@H]1Cc1cncn1C`?
RORa inhibitor: 8.7

Results for O=C(C1CC(c2ccc(Cl)c(Cl)c2)=NO1)N1CCC2(CC1)OCCO2 (centres undefined) ?
RORa inhibitor: -73.2

How did C[C@H]1CCC/C=C/C2C[C@H](O)CC2[C@H](O)/C=C/C(=O)O1 (some centres undefined) do in these assays?
RORa inhibitor: 83.7*

What do the screens show for `O=C(C1CCCO1)N1CCC2(CC1)OCCO2` (centres undefined)?
RORa inhibitor: 16.0

Compound activity from PubChem BioAssay.
